Test results: paper PMC3672992 (Therapeutic drug monitoring, 2008)
Like-named read-outs stand apart in the source and are kept apart here. Values belong to the compound of their own block, whether it stands above or below them.

Key:
[1] = without ritonavir boosting, cited from earlier work
[2] = cited from earlier work
[3] = Steady-state plasma pharmacokinetics of total lopinavir; assay type: in vivo, human; conditions: for Total lopinavir Ctrough / Total lopinavir tmax: steady-state, median (IQR)
[4] = Steady-state pharmacokinetics of unbound lopinavir; assay type: in vivo, human
[5] = mild hepatic impairment group; cited from earlier work
[6] = Steady-state plasma pharmacokinetics of total ritonavir; assay type: in vivo, human
Procedure, shortened: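 HIV-infected Caucasian adults took protease-inhibitor combination capsules at 400/100 mg twice daily (266/66 mg if under 50 kg) with standardized meals. After at least 2 wk of dosing, blood was drawn predose and 1, 2, 3, 4, 6, 8 and 12 h after the morning dose. EDTA plasma (600g, 10 min) was stored at −80°C and assayed by HPLC-UV (linear 100–16,000 ng/mL). Ctrough is the predose, noncompartmental value.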

[7] = patients with significant liver fibrosis; cited from earlier work
[8] = Group III HIV+/HCV+ with cirrhosis, n=9
[9] = Group I HIV+/HCV−, n=12, median (IQR)
[10] = Group II HIV+/HCV+, n=18, median (IQR)
[11] = Group III HIV+/HCV+ with cirrhosis, n=6, median (IQR)

Compound: Cc1c(O)cccc1C(=O)N[C@@H](CSc1ccccc1)[C@H](O)CN1C[C@H]2CCCC[C@H]2C[C@H]1C(=O)NC(C)(C)C [NFV, nelfinavir]
NFV AUC(0–12) fold higher relative to noncoinfected HIV+ control group ([1]; HIV+/HCV+ patients with cirrhosis): 2.5 fold
NFV AUC(0–12) fold higher relative to noncoinfected HIV+ control group ([1]; HIV+/HCV+ patients): 1.3 fold

Compound: O=C1Nc2ccc(Cl)cc2[C@@](C#CC2CC2)(C(F)(F)F)O1 [efavirenz]
Efavirenz plasma concentration ([2]; HCV-coinfected individuals without cirrhosis): 1.9 µg/mL
Efavirenz plasma concentration ([2]; patients with cirrhosis, P = 0.001): 3.4 µg/mL

Total lopinavir Ctrough ([3]; Group I HIV+/HCV−, n=24): 7.4 (4.1–10.0) μg/mL
Total lopinavir Ctrough ([3]; Group II HIV+/HCV+, n=23): 6.4 (4.5–10.1) μg/mL
Total lopinavir tmax ([3]; Group II HIV+/HCV+, n=23): 4.0 (4.0–6.0) h
Total lopinavir Ctrough [3, 8]: 7.0 (5.7–7.6) μg/mL
Total lopinavir tmax [3, 8]: 4.0 (4.0–6.0) h
Increase in drug clearance (compensatory effect) ([3]; HIV/HCV-coinfected patients with cirrhosis versus HIV+/HCV− patients): ~ 29%
Unbound lopinavir AUCu(0–12) [4, 9]: 0.87 (0.77–1.21) μg*h/mL
Unbound lopinavir Cu,max [4, 9]: 0.12 (0.10–0.14) μg/mL
Unbound lopinavir Cu,trough [4, 9]: 0.05 (0.03–0.08) μg/mL
Unbound lopinavir AUCu(0–12) [4, 10]: 1.21 (0.73–1.43) μg*h/mL
Unbound lopinavir Cu,max [4, 10]: 0.13 (0.10–0.18) μg/mL
Unbound lopinavir Cu,trough [4, 10]: 0.07 (0.05–0.10) μg/mL
Unbound lopinavir AUCu(0–12) [4, 11]: 1.41 (1.14–1.85) μg*h/mL
Unbound lopinavir Cu,max [4, 11]: 0.16 (0.14–0.18) μg/mL
Unbound lopinavir Cu,trough [4, 11]: 0.08 (0.03–0.10) μg/mL
Compound: Cc1cccc(C)c1OCC(=O)N[C@@H](Cc1ccccc1)[C@@H](O)C[C@H](Cc1ccccc1)NC(=O)[C@H](C(C)C)N1CCCNC1=O [lopinavir]
Percentage of unbound LPV [5]: 0.89%

Total ritonavir Ctrough ([6]; Group I HIV+/HCV−, n=14, median (IQR)): 0.57 (0.51–0.77) μg/mL
Total ritonavir Ctrough ([6]; Group II HIV+/HCV+, n=15, median (IQR)): 0.50 (0.23–0.73) μg/mL
Total ritonavir Ctrough ([6]; Group III HIV+/HCV+ with cirrhosis, n=4, median (IQR)): 0.70 (0.65–0.72) μg/mL
Compound: CC(C)c1nc(CN(C)C(=O)N[C@H](C(=O)N[C@@H](Cc2ccccc2)C[C@H](O)[C@H](Cc2ccccc2)NC(=O)OCc2cncs2)C(C)C)cs1 [ritonavir]

Compound: CCC[C@@]1(CCc2ccccc2)CC(O)=C([C@H](CC)c2cccc(NS(=O)(=O)c3ccc(C(F)(F)F)cn3)c2)C(=O)O1 [tipranavir]
Change in tipranavir concentrations [7]: significant increase
